Data on 40 molecules can be found in ChEMBL document CHEMBL1629474, “Massive screening yields novel and selective Trypanosoma cruzi triosephosphate isomerase dimer-interface-irreversible inhibitors with anti-trypanosomal activity” (Eur J Med Chem, 2010).

The term inhibition denotes how much of the control response was suppressed.

The target in assay [1] is Triosephosphate isomerase, glycosomal (Trypanosoma cruzi) (UniProt P52270). In words: Inhibition of Trypanosoma cruzi triosephosphate isomerase at 400 uM after 2 hrs. The essentials:
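Recombinant E. coli-expressed enzyme, dialyzed into 100 mM triethanolamine/10 mM EDTA pH 7.4, was incubated with compound (DMSO stock) in 100 mM triethanolamine, 10 mM EDTA, pH 7.4, 10% DMSO at 36 °C for 2 h. An aliquot was then assayed for activity (glyceraldehyde 3-phosphate to dihydroxyacetone phosphate, α-glycerol phosphate dehydrogenase-coupled) with 5 ng enzyme. Irreversible inhibition was scored as loss of activity; means of two experiments.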

Assay [2] is described as follows: Selectivity for Trypanosoma cruzi triosephosphate isomerase over human triosephosphate isomerase.
In the next assay the test system is Trypanosoma cruzi. In words: Antiparasitic activity against Trypanosoma cruzi T2 epimastigotes assessed as growth inhibition at 25 uM after 5 days. In kind it is functional. The essentials:
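Late-log epimastigotes were grown axenically at 28 °C in BHI-tryptose with 5% fetal calf serum and seeded at 2×10^6/mL in medium containing compound (DMSO stock; final DMSO ≤1%, 1% DMSO control). Growth was read as A590 at day 0 and day 5. Inhibition = {1 − [(Ap − A0p)/(Ac − A0c)]} × 100. Means of two experiments.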

Activity calls are given as the source filed them. How the calls were made is not given here.

Sequence of Triosephosphate isomerase, glycosomal (Trypanosoma cruzi) (P52270 whole entry): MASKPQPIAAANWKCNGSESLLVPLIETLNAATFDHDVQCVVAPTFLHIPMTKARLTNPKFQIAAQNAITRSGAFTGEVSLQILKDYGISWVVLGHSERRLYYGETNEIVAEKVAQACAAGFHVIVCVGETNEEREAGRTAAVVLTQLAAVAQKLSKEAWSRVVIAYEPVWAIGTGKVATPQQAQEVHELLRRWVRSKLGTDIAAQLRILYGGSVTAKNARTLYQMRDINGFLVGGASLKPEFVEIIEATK

On to `C=C(C)CNC(=O)Oc1ccccc1`, for which the inhibition in assay [1] came out at 48%. Further, the Ratio in assay [2] was > 4. For the same molecule, the result in the assay with Trypanosoma cruzi was Active.

Molecule `O=C(N/N=C/c1ccc([N+](=O)[O-])o1)N1CCOCC1` registered an inhibition in assay [1] of 0%. In assay [2], the Ratio is > 4. Moreover, the result in the assay with Trypanosoma cruzi was Active.

Regarding `CN(CCCN(C)Cc1cccc2ccccc12)Cc1cccc2ccccc12`, in assay [1], the inhibition was 55%. Besides, the Ratio in assay [2] was > 4. The outcome with Trypanosoma cruzi was Active.

For `O=C(/C=C/c1ccc([N+](=O)[O-])o1)NCCCl`, the inhibition in assay [1] is 13%. Further, in assay [2], the Ratio is > 4. For the same molecule, the outcome in the assay on Trypanosoma cruzi was Active.

The molecule `O=C(N/N=C/c1ccc([N+](=O)[O-])s1)N1CCOCC1` registered an inhibition in assay [1] of 5%. Further, in assay [2], the Ratio is > 4. Further, the result in the assay on Trypanosoma cruzi was Active.

For the molecule `O=C(N/N=C/c1ccc([N+](=O)[O-])o1)Oc1ccccc1`, in assay [1], the inhibition was 27%. Besides, the Ratio in assay [2] is > 4. In the assay on Trypanosoma cruzi, the outcome was Active.

In the case of `C=CCNC(=S)N/N=C/c1ccco1`, the inhibition in assay [1] came out at 12%. The Ratio in assay [2] is > 4. In addition, the result in the assay on Trypanosoma cruzi was Active.

For the molecule `C=CCNC(=S)N/N=C/C=C/c1ccc([N+](=O)[O-])o1`, the inhibition in assay [1] is 12%. The Ratio in assay [2] is > 4. Moreover, the result in the assay on Trypanosoma cruzi was Active.

Regarding `O=C(Oc1ccccc1)N1CCN(C/C=C/c2ccccc2)CC1`, the inhibition in assay [1] turned out to be 21%. The Ratio in assay [2] was > 4. For the same molecule, the outcome in the assay on Trypanosoma cruzi was Active.

In turn, `CCCCCCNC(=O)N/N=C/c1ccc2no[n+]([O-])c2c1` returned an inhibition in assay [1] of 43%. The Ratio in assay [2] is > 4. In addition, the outcome in the assay with Trypanosoma cruzi was Active.

In the case of `O=[N+]([O-])c1ccc2c(c1)c(OCc1ccccc1)nn2CCCCCN1CCCCC1`, the inhibition in assay [1] was 0%. Further, the Ratio in assay [2] was > 4. The outcome with Trypanosoma cruzi was Active.

`O=C(N/N=C/C=C/c1ccc([N+](=O)[O-])o1)Oc1ccccc1` returned an inhibition in assay [1] of 45%. In assay [2], the Ratio was > 4. For the same molecule, the result in the assay on Trypanosoma cruzi was Active.

In turn, `O=C(Oc1ccccc1)N1CCOCC1` had an inhibition in assay [1] of 26%. Moreover, the Ratio in assay [2] was > 4. Further, the outcome in the assay on Trypanosoma cruzi was Active.

In assay [1], `CCOC(=O)/C=C/c1ccc([N+](=O)[O-])o1` had an inhibition of 3%. For the same molecule, the Ratio in assay [2] was > 4. In addition, the result with Trypanosoma cruzi was Active.

As for `CCCCNC(=O)N/N=C/c1ccc2no[n+]([O-])c2c1`, in assay [1], the inhibition amounted to 38%. Also, in assay [2], the Ratio is > 4. In addition, the outcome with Trypanosoma cruzi was Active.

`NC(=O)N/N=C/c1ccc2no[n+]([O-])c2c1` gave an inhibition in assay [1] of 73%. For the same molecule, in assay [2], the Ratio was > 4. In addition, the outcome with Trypanosoma cruzi was Active.

In turn, `[O-][n+]1onc2ccc(/C=N/NC(=S)Nc3ccccc3)cc21` gave an inhibition in assay [1] of 60%. Further, the Ratio in assay [2] is > 4. Moreover, the result with Trypanosoma cruzi was Active.

In the case of `CCCN(CCCCCn1nc(OCc2ccccc2)c2cc([N+](=O)[O-])ccc21)CCC(C)C1CC=C(C)CC1` (stereo not given), the inhibition in assay [1] came to 11%. Further, the Ratio in assay [2] is > 4. The result in the assay with Trypanosoma cruzi was Active.

In assay [1], `C=CCNC(=S)N/N=C/c1ccc2c(c1)[n+]([O-])c(C)c(C)[n+]2[O-]` returned an inhibition of 42%. Moreover, the Ratio in assay [2] was > 4. Besides, in the assay on Trypanosoma cruzi, the result was Active.

The molecule `CC1(C)[N+]([O-])=c2ccc(CN3CCN(C/C=C/c4ccccc4)CC3)cc2=[N+]1[O-]` returned an inhibition in assay [1] of 31%. In addition, the Ratio in assay [2] is > 4. In the assay with Trypanosoma cruzi, the outcome was Active.

Molecule `O=C1C(=Cc2ccc([N+](=O)[O-])s2)C(=O)N(C2CCCCC2)S(=O)(=O)N1C1CCCCC1` gave an inhibition in assay [1] of 49%. In addition, in assay [2], the Ratio was > 4. Moreover, the outcome in the assay with Trypanosoma cruzi was Active.

As to `[O-][n+]1onc2ccc(/C=C\[S+]([O-])c3ccccc3)cc21` (stereo not given), the inhibition in assay [1] stood at 69%. Besides, the Ratio in assay [2] was > 4. The outcome with Trypanosoma cruzi was Active.

In assay [1], `CC(=O)Oc1c(C)c(C)c2c(c1C)CCC(C)(C(=O)NCCOc1c(S(=O)(=O)c3ccccc3)no[n+]1[O-])O2` (stereo not given) came in with an inhibition of 25%. The Ratio in assay [2] is > 4. Besides, the outcome with Trypanosoma cruzi was Active.

For `O=S(=O)(NC1CCCCC1)NC1CCCCC1`, the inhibition in assay [1] was 0%. Besides, the Ratio in assay [2] is > 4. Further, the outcome with Trypanosoma cruzi was Active.

`O=S(=O)(NCCc1ccccc1)NCCc1ccccc1` returned an inhibition in assay [1] of 0%. For the same molecule, the Ratio in assay [2] is > 4. The result in the assay with Trypanosoma cruzi was Active.

In assay [1], `[O-][N+]1=c2ccc(/C=N/O)cc2=[N+]([O-])C12CCCC2` came in with an inhibition of 2%. In addition, the Ratio in assay [2] was > 4. For the same molecule, the outcome in the assay on Trypanosoma cruzi was Active.

Molecule `O=C(c1ccc2no[n+]([O-])c2c1)N1CCOCC1` showed an inhibition in assay [1] of 7%. Besides, the Ratio in assay [2] was > 4. Besides, in the assay with Trypanosoma cruzi, the result was Active.

In assay [1], `CCCCCCNC(=O)N/N=C/c1ccc([N+](=O)[O-])s1` gave an inhibition of 14%. Further, the Ratio in assay [2] is > 4. For the same molecule, the outcome in the assay with Trypanosoma cruzi was Active.

In assay [1], `O=C(CCl)Oc1ccc2c(c1)[n+]([O-])c1cc(Br)ccc1[n+]2[O-]` registered an inhibition of 50%. Besides, the Ratio in assay [2] was > 4. Further, the result with Trypanosoma cruzi was Active.

In assay [1], `C=CCNC(=S)N/N=C/C=C/c1ccco1` had an inhibition of 15%. Moreover, in assay [2], the Ratio is > 4. The result with Trypanosoma cruzi was Active.

As to `O=C(/C=C/c1ccccc1)c1ccccc1O`, the inhibition in assay [1] amounted to 15%. Further, the Ratio in assay [2] is > 4. The outcome in the assay on Trypanosoma cruzi was Active.

In assay [1], `Cn1c2ccc(Cl)cc2c(-c2ccccc2)[n+]1[O-]` registered an inhibition of 16%. Further, the Ratio in assay [2] is > 4. Further, in the assay on Trypanosoma cruzi, the result was Active.

With `Cc1no[n+]([O-])c1/C=N/NC(N)=O`, the inhibition in assay [1] was determined as 2%. In addition, the Ratio in assay [2] is > 4. Further, in the assay on Trypanosoma cruzi, the result was Active.

The molecule `O=[N+]([O-])c1ccc2c(c1)[n+]([O-])c1n2CCOC1` gave an inhibition in assay [1] of 14%. For the same molecule, the Ratio in assay [2] is > 4. In the assay with Trypanosoma cruzi, the outcome was Active.

As for `COC(=O)N/N=C/c1ccc2nonc2c1`, the inhibition in assay [1] was determined as 16%. For the same molecule, the Ratio in assay [2] was > 4. For the same molecule, the result in the assay with Trypanosoma cruzi was Active.

`O=Cc1ccc2no[n+]([O-])c2c1` came in with an inhibition in assay [1] of 14%. For the same molecule, the Ratio in assay [2] was > 4. Moreover, the result in the assay on Trypanosoma cruzi was Active.

For `O=C(CN1C(=O)c2ccccc2C1=O)c1ccccc1`, in assay [1], the inhibition was 0%. For the same molecule, the Ratio in assay [2] was > 4. Moreover, the outcome in the assay on Trypanosoma cruzi was Active.

Molecule `C=C(C)CNC(=O)N/N=C/c1ccc([N+](=O)[O-])o1` had an inhibition in assay [1] of 6%. For the same molecule, the Ratio in assay [2] is > 4. Moreover, the result in the assay on Trypanosoma cruzi was Active.

In assay [1], `CC(=N\c1ccc(C)cc1)/C(C)=N/c1ccc(C)cc1` had an inhibition of 23%. For the same molecule, the Ratio in assay [2] is > 4. In the assay on Trypanosoma cruzi, the outcome was Active.

Turning to `O=C(/C=C/c1ccccc1)c1ccccc1`, in assay [1], the inhibition was 33%. Besides, in assay [2], the Ratio is > 4. The outcome in the assay on Trypanosoma cruzi was Active.
